Assay [1] deals with Bromodomain-containing protein 3 (Homo sapiens, UniProt Q15059). Kind of assay: Induction of BRD3 degradation in human MDA-MB-231 cells assessed as decrease in BET half life at 50 ug/ml incubated for 8 hrs by immunoblotting analysis. Type of assay: cell-based. To be noted: dose 50.0 µg/ml. An outline of the steps: (§1)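 MDA-MB-231 time-course. Cells given 50 µg/mL cycloheximide plus DMSO, or 50 µg/mL cycloheximide plus 10 µM compound. RIPA lysates immunoblotted for BRD2, BRD3 and BRD4 with GAPDH as control.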
In general terms: In western blotting, separated proteins are transferred to a membrane and probed.

Assay [2] deals with Bromodomain-containing protein 4 (Homo sapiens, UniProt O60885). Kind of assay: Induction of BRD4 degradation in human MDA-MB-231 cells assessed as decrease in BET half life at 50 ug/ml incubated for 8 hrs by immunoblotting analysis. Type of assay: cell-based. The note with it: dose 50.0 µg/ml. A digest of the protocol:
as §1

The target in assay [3] is Bromodomain-containing protein 2 (Homo sapiens, UniProt P25440). Kind of assay: Induction of BRD2 degradation in human MDA-MB-231 cells assessed as decrease in BET half life at 50 ug/ml incubated for 8 hrs by immunoblotting analysis. To be noted: dose 50.0 µg/ml. Type of assay: cell-based. An outline of the steps:
as §1

Another assay deals with PC-3. Kind of assay: Cytotoxicity against human PC-3 cells assessed as reduction in cell viability measured after 5 days by Cell-Titer glo assay. Type of assay: functional, cell-based. The note with it: PC-3, 120 h.

Activity and EC50 data for two molecules are collected here from ChEMBL document CHEMBL5316292 (J Med Chem, 2023).

Molecules are shown by their SMILES. Calls of active or inactive are those of the source. The rule behind the calls is not given here.

Bromodomain-containing protein 2, sequence (P25440 whole entry, looked up): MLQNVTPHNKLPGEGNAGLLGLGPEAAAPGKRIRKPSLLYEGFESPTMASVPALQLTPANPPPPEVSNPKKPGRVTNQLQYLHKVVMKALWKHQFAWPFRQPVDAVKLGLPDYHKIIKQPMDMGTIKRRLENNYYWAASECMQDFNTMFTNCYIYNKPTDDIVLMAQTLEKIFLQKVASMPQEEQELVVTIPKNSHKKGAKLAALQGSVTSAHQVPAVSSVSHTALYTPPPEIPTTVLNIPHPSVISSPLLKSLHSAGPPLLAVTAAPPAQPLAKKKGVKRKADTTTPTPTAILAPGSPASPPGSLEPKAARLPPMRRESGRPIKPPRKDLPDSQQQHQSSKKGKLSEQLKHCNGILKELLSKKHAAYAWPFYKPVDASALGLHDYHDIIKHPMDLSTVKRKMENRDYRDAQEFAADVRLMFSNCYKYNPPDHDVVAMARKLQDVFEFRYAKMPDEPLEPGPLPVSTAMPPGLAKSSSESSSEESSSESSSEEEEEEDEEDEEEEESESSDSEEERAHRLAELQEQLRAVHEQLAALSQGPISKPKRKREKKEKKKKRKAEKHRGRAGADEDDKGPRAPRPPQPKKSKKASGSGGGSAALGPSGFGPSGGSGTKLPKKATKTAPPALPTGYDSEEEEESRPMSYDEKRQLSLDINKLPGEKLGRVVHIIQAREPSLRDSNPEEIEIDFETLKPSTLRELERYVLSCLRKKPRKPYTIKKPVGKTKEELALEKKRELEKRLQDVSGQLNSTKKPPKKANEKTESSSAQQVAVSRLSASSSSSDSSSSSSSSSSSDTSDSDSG
Bromodomain-containing protein 3, sequence (Q15059 2-726 limits assumed): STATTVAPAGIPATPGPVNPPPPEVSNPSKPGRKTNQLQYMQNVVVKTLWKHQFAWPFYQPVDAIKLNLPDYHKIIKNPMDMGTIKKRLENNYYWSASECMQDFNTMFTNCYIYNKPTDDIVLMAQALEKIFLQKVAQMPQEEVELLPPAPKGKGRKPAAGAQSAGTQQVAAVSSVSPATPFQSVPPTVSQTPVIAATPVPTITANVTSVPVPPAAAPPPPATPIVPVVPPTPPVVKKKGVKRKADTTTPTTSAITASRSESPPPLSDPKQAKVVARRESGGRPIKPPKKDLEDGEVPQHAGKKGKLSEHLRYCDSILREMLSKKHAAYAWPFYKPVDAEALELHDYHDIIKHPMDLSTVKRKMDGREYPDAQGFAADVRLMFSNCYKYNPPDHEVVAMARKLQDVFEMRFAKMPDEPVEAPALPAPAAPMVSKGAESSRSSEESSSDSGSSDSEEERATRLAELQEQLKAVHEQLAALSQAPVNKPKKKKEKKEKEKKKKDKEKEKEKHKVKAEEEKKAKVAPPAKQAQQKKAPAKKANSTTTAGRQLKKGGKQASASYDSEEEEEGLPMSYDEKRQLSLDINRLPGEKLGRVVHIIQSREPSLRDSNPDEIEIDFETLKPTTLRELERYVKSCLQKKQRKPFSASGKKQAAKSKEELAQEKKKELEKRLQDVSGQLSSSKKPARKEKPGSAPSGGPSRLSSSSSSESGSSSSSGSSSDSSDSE

On to `C[C@@H]1C[C@@H]([C@H](O)CC2CC(=O)NC(=O)C2)C(=O)[C@@H](C)C1`, for which the outcome in assay [1], in assay [2] and in assay [3] was inactive.

In general, EC50 refers to the concentration needed to bring the measured effect to its halfway point. Regarding `Cc1sc2c(c1C)C(c1ccc(Cl)cc1)=N[C@@H](CC(=O)NCCCCNC(=O)COc1cccc3c1C(=O)N(C1CCC(=O)NC1=O)C3=O)c1nnc(C)n1-2` (some centres undefined), the 50% effective concentration (EC50) in the assay with PC-3 came out at 50 nM.
